Consider three compounds from paper PMC3761190 (The British Journal of Dermatology, 2013).

Read-outs that look alike come from different tables or passages of the source.

The nature of data set [1]: Plasma pharmacokinetics after 4 weeks of topical treatment. Type of data set: in vivo, human. The settings on record: approx. 1.5% BSA, comparator Pfizer, data on file. Summed up:
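Adults with mild-to-moderate chronic plaque psoriasis applied test-compound ointment (one formulation 2%, 20 mg g−1) twice daily for 4 weeks at 3 mg cm−2 to a fixed 300 cm2 area. Week-4 plasma sampled predose and 1, 2, 4–9 h post-dose.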

Data set [2] relates to plaque psoriasis. The following applies: cited from earlier work; for Mean total lesion score decrease from baseline: week 4.
Data set [3] deals with psoriasis. The following applies: week 4; 13-point scale; cited from earlier work.

For `C[C@@H]1CCN(C(=O)CC#N)C[C@@H]1N(C)c1ncnc2[nH]ccc12` [tofacitinib, Tofacitinib], the “Mean systemic exposure lower than with oral tofacitinib 2 mg twice daily” value in data set [1] is listed as “approximately 40 fold”. For the compound `N#CC[C@H](C1CCCC1)n1cc(-c2ncnc3[nH]ccc23)cn1` [INCB018424], the “Tolerability of topical application” value in data set [2] (cream, 4 weeks) is listed as “well tolerated”. The entries for the “Mean total lesion score decrease from baseline” value in data set [2] (1.0% cream daily) and in data set [2] (1.5% cream twice daily) were 53% and 54%, respectively. Take `CCC(=O)OCC(=O)[C@@]1(OC(=O)CC)[C@@H](C)C[C@H]2[C@@H]3CCC4=CC(=O)C=C[C@]4(C)[C@@]3(F)[C@@H](O)C[C@@]21C` [betamethasone dipropionate]: the “Total lesion sum score percentage change from baseline” value in data set [3] was “–41%”.
